Data published in article PMC10652724 (ACS Omega, 2023).

What was measured:
[1] = nitrofuran metabolite; cited from earlier work
[2] = In vitro cytotoxicity, Cell Counting Kit-8; format: cell-based; conditions: bovine, MDBK cells (Madin–Darby bovine kidney)
How it was run: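 MDBK cells (1 × 10^4 cells/mL) incubated at 37°C for 72 h with test compound in […] twofold serial dilutions, 100 down to 0.39 μg/mL. Cell Counting Kit-8 added; OD450 read before and after a further 4 h incubation. Done in three replicates. CC50 from nonlinear regression curve fit, reported as mean ± SD.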

T. b. brucei GUTat3.1 = assay: In vitro trypanocidal activity, bloodstream forms, CellTiter-Glo; format: cell-based, Trypanosoma brucei brucei
T. b. gambiense IL1922 = assay: as above; format: cell-based, Trypanosoma brucei gambiense
T. b. rhodesiense IL1501 = assay: as above; format: cell-based, Trypanosoma brucei rhodesiense
T. equiperdum IVM-t1 = assay: as above; format: cell-based, Trypanosoma equiperdum
T. evansi Tansui = assay: as above; format: cell-based, Trypanosoma evansi
T. congolense IL3000 [3] = assay: as above; format: cell-based, Trypanosoma congolense
T. congolense IL3000 [4] = conditions: T. congolense IL3000 infected mice, cited from earlier work

| Structure (SMILES) | metabolite present in edible pig tissues [1] | CC50 at 72 h [2] | Selectivity index (SI) (T. b. brucei GUTat3.1; CC50 of MDBK/IC50 of Tbb GuTat3.1) | IC50 (T. b. brucei GUTat3.1; Trypanosoma brucei, 72 h, read-out: trypanocidal activity IC50 ± SD) | Selectivity index (SI) (T. b. gambiense IL1922; CC50 of MDBK/IC50 of Tbg IL1922) | IC50 (T. b. gambiense IL1922; Trypanosoma brucei, GAMBIENSE, 72 h, read-out: trypanocidal activity IC50 ± SD) | Selectivity index (SI) (T. b. rhodesiense IL1501; CC50 of MDBK/IC50 of Tbr IL1501) | IC50 (T. b. rhodesiense IL1501; Trypanosoma brucei, RHODESIENSE, 72 h, read-out: trypanocidal activity IC50 ± SD) | Selectivity index (SI) (T. equiperdum IVM-t1; CC50 of MDBK/IC50 of Teq IVM-t1) | IC50 (T. equiperdum IVM-t1; Trypanosoma equiperdum, 72 h, read-out: trypanocidal activity IC50 ± SD) | Selectivity index (SI) (T. evansi Tansui; CC50 of MDBK/IC50 of Tev Tansui) | IC50 (T. evansi Tansui; Trypanosoma evansi, 72 h, read-out: trypanocidal activity IC50 ± SD) | Selectivity index (SI) (T. congolense IL3000 [3]; CC50 of MDBK/IC50 of Tc IL3000) | IC50 (T. congolense IL3000 [3]; Trypanosoma congolense, 72 h, read-out: trypanocidal activity IC50 ± SD) | minimum effective dose (T. congolense IL3000 [4]) | survival and cure (T. congolense IL3000 [4]; dose ≥30 mg/kg) |
| --- | --- | --- | --- | --- | --- | --- | --- | --- | --- | --- | --- | --- | --- | --- | --- | --- |
| NN1CC(=O)NC1=O [1-aminihydantoin, 1-aminohydantoin] | 3 to 8 µg/kg |  |  |  |  |  |  |  |  |  |  |  |  |  |  |  |
| O=C1CN(/N=C/c2ccc([N+](=O)[O-])o2)C(=O)N1 [Nitrofurantoin, nitrofurantoin] |  | 73000 ± 36200 nM | 48 | 1510 ± 30 nM | 39 | 1850 ± 230 nM | 43 | 1690 ± 200 nM | 50 | 1450 ± 30 nM | 44 | 1670 ± 70 nM | 174 | 420 ± 50 nM | 30 mg/kg | 100% |
